Measured values reported in ChEMBL document CHEMBL2150893, “Synthesis of β-ionone derived chalcones as potent antimicrobial agents” (2012).
Values after ≈ are worked out from the molar mass of the structure shown. Active and inactive are the calls of the source. The calls are words filed in the database; no cut-off is given here.

Columns and labels:
[1] = test system: Bacillus subtilis; experiment: Antibacterial activity against Bacillus subtilis MTCC 2451 after 24 hrs by serial dilution method; format: functional; settings: MTCC 2451, 24 h
Outline: (§1)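 Serial tube dilution MIC. Strains were grown in nutrient broth to an OD600 of 0.4-0.6. Compounds were tested at 0.78, 1.56, 3.12, 6.25, 12.5, 25 and 50 µg/ml, each in a separate tube containing 5 ml nutrient broth plus 1 ml compound solution. Tubes were incubated 24 h with shaking at 180 rpm. Growth was followed by optical density at 600 nm.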

[2] = Antifungal activity against Cryptococcus gastricus MTCC 1715 after 24 hrs by serial dilution method; format: functional; settings: Goffeauzyma gastrica
Outline: (§2)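 Fungal MIC by serial tube dilution. Dilutions of test compounds (1.9–500 µg/ml) were made from stock solution. Each tube held 1 ml nutrient broth and received 20 µl of standard strain culture.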

[3] = test system: Staphylococcus aureus; experiment: Antibacterial activity against Staphylococcus aureus MTCC 96 after 24 hrs by serial dilution method; format: functional; settings: MTCC 96, 24 h; outline: as §1
[4] = test system: Escherichia coli; experiment: Antibacterial activity against Escherichia coli MTCC 82 after 24 hrs by serial dilution method; format: functional; settings: MTCC 82, 24 h; outline: as §1
[5] = test system: Salmonella typhi; experiment: Antibacterial activity against Salmonella typhi after 24 hrs by serial dilution method; format: functional, Salmonella enterica subsp. enterica serovar Typhi; settings: Salmonella enterica
Outline: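 Serial tube dilution MIC in nutrient broth. Bacteria were grown until OD600 reached 0.4-0.6. Tubes held 5 ml broth plus 1 ml compound at 0.78, 1.56, 3.12, 6.25, 12.5, 25 or 50 µg/ml and were shaken at 180 rpm for 24 h. Initial medium OD was read at 600 nm.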

[6] = test system: Aspergillus niger; experiment: Antifungal activity against Aspergillus niger MTCC 1344 after 24 hrs by serial dilution method; format: functional; settings: MTCC 1344, 24 h; outline: as §2
[7] = test system: Saccharomyces cerevisiae; experiment: Antifungal activity against Saccharomyces cerevisiae MTCC 172 after 24 hrs by serial dilution method; format: functional; settings: MTCC 172, 24 h; outline: as §2
[8] = test system: Candida albicans; experiment: Antifungal activity against Candida albicans MTCC 3018 after 24 hrs by serial dilution method; format: functional; settings: MTCC 3018, 24 h; outline: as §2
[9] = test system: Nannizzia gypsea; experiment: Antifungal activity against Microsporum gypseum MTCC 4490 after 24 hrs by serial dilution method; format: functional; settings: MTCC 4490, 24 h; outline: as §2
[10] = test system: Pseudomonas aeruginosa; experiment: Antibacterial activity against Pseudomonas aeruginosa MTCC 2642 after 24 hrs by serial dilution method; format: functional; settings: MTCC 2642, 24 h; outline: as §1
[11] = test system: Klebsiella pneumoniae; experiment: Antibacterial activity against Klebsiella pneumoniae MTCC 530 after 24 hrs by serial dilution method; format: functional, organism-based

| SMILES | MIC [1] | MIC [2] | MIC [3] | MIC [4] | MIC [5] | MIC [6] | MIC [7] | MIC [8] | MIC [9] | MIC [10] | Activity [11] |
| --- | --- | --- | --- | --- | --- | --- | --- | --- | --- | --- | --- |
| CC1=C(/C=C/C(=O)/C=C/c2ccc(C#N)cc2)C(C)(C)CCC1 | > 100 µg/mL | > 100 µg/mL | 42 µg/mL (≈ 138 µM) | 37 µg/mL (≈ 121 µM) | > 100 µg/mL | 52.4 µg/mL (≈ 172 µM) | > 100 µg/mL | 80 µg/mL (≈ 262 µM) | 90.5 µg/mL (≈ 296 µM) | – | – |
| CC1=C(/C=C/C(=O)/C=C/c2ccccc2)C(C)(C)CCC1 | 3.12 µg/mL (≈ 11.1 µM) | 78 µg/mL (≈ 278 µM) | 3.12 µg/mL (≈ 11.1 µM) | 1.56 µg/mL (≈ 5.56 µM) | 12.5 µg/mL (≈ 44.6 µM) | > 100 µg/mL | 61.5 µg/mL (≈ 219 µM) | > 100 µg/mL | > 100 µg/mL | 12.5 µg/mL (≈ 44.6 µM) | inactive |
| COc1ccccc1/C=C/C=C/C(=O)/C=C/C1=C(C)CCCC1(C)C | 25 µg/mL (≈ 74.3 µM) | 19.5 µg/mL (≈ 58 µM) | > 100 µg/mL | > 100 µg/mL | > 100 µg/mL | 80 µg/mL (≈ 238 µM) | 34 µg/mL (≈ 101 µM) | > 100 µg/mL | 71.5 µg/mL (≈ 212 µM) | 32.5 µg/mL (≈ 96.6 µM) | – |
| COC1=CC(=O)C[C@@H](C)[C@]12Oc1c(Cl)c(OC)cc(OC)c1C2=O [GRISEOFULVIN] | – | 1.9 µg/mL (≈ 5.39 µM) | – | – | – | 1.9 µg/mL (≈ 5.39 µM) | 1.9 µg/mL (≈ 5.39 µM) | 1.9 µg/mL (≈ 5.39 µM) | 1.9 µg/mL (≈ 5.39 µM) | – | – |
| O=C(O)c1cn(C2CC2)c2cc(N3CCNCC3)c(F)cc2c1=O [CIPROFLOXACIN] | 0.75 µg/mL (≈ 2.26 µM) | – | 1.2 µg/mL (≈ 3.62 µM) | 0.9 µg/mL (≈ 2.72 µM) | – | – | – | – | – | 1.8 µg/mL (≈ 5.43 µM) | – |
| CC1=C(/C=C/C(=O)/C=C/c2ccc(Br)cc2)C(C)(C)CCC1 | – | – | – | > 100 µg/mL | > 100 µg/mL | – | – | – | – | > 100 µg/mL | – |
| COc1ccc(/C=C/C(=O)/C=C/C2=C(C)CCCC2(C)C)cc1OC | 22.5 µg/mL (≈ 66.1 µM) | – | – | 42 µg/mL (≈ 123 µM) | > 100 µg/mL | – | – | – | – | 55.5 µg/mL (≈ 163 µM) | – |
| CC1=C(/C=C/C(=O)/C=C/c2ccccc2[N+](=O)[O-])C(C)(C)CCC1 | 3.12 µg/mL (≈ 9.59 µM) | 58.4 µg/mL (≈ 179 µM) | 6.25 µg/mL (≈ 19.2 µM) | 12.5 µg/mL (≈ 38.4 µM) | 25 µg/mL (≈ 76.8 µM) | 32.4 µg/mL (≈ 99.6 µM) | 42.5 µg/mL (≈ 131 µM) | > 100 µg/mL | > 100 µg/mL | 3.12 µg/mL (≈ 9.59 µM) | inactive |
| CC1=C(/C=C/C(=O)/C=C/c2ccoc2)C(C)(C)CCC1 | 22.5 µg/mL (≈ 83.2 µM) | 72.5 µg/mL (≈ 268 µM) | – | > 100 µg/mL | 74 µg/mL (≈ 274 µM) | 61.4 µg/mL (≈ 227 µM) | > 100 µg/mL | 74 µg/mL (≈ 274 µM) | > 100 µg/mL | > 100 µg/mL | – |
| CC1=C(/C=C/C(=O)/C=C/C=C/c2ccccc2)C(C)(C)CCC1 | 3.12 µg/mL (≈ 10.2 µM) | 55.5 µg/mL (≈ 181 µM) | 6.25 µg/mL (≈ 20.4 µM) | 6.25 µg/mL (≈ 20.4 µM) | 50 µg/mL (≈ 163 µM) | 25 µg/mL (≈ 81.6 µM) | 80 µg/mL (≈ 261 µM) | > 100 µg/mL | > 100 µg/mL | > 100 µg/mL | inactive |
| COc1ccc(/C=C/C(=O)/C=C/C2=C(C)CCCC2(C)C)cc1 | – | – | 25 µg/mL (≈ 80.5 µM) | > 100 µg/mL | > 100 µg/mL | – | – | – | – | – | – |
| CC1(C)S[C@@H]2[C@H](NC(=O)[C@H](N)c3ccc(O)cc3)C(=O)N2[C@H]1C(=O)O [AMOXICILLIN] | 0.5 µg/mL (≈ 1.37 µM) | – | 0.5 µg/mL (≈ 1.37 µM) | 0.12 µg/mL (≈ 0.328 µM) | 0.9 µg/mL (≈ 2.46 µM) | – | – | – | – | 1 µg/mL (≈ 2.74 µM) | – |
| CC1=C(/C=C/C(=O)/C=C/c2ccc(C)cc2)C(C)(C)CCC1 | 25 µg/mL (≈ 84.9 µM) | > 100 µg/mL | > 100 µg/mL | – | > 100 µg/mL | > 100 µg/mL | 40.5 µg/mL (≈ 138 µM) | 46 µg/mL (≈ 156 µM) | > 100 µg/mL | 65 µg/mL (≈ 221 µM) | – |
| CC1=C(/C=C/C(=O)/C=C/c2ccccc2F)C(C)(C)CCC1 | – | > 100 µg/mL | > 100 µg/mL | > 100 µg/mL | > 100 µg/mL | 9.9 µg/mL (≈ 33.2 µM) | 11.4 µg/mL (≈ 38.2 µM) | 44.5 µg/mL (≈ 149 µM) | > 100 µg/mL | – | – |
| CC1=C(/C=C/C(=O)/C=C/c2cccc3ccccc23)C(C)(C)CCC1 | 25 µg/mL (≈ 75.6 µM) | > 100 µg/mL | 25 µg/mL (≈ 75.6 µM) | 55.5 µg/mL (≈ 168 µM) | – | 55 µg/mL (≈ 166 µM) | > 100 µg/mL | 71.5 µg/mL (≈ 216 µM) | 98 µg/mL (≈ 297 µM) | – | – |
| CC1=C(/C=C/C(=O)/C=C/c2ccccc2Br)C(C)(C)CCC1 | 40.2 µg/mL (≈ 112 µM) | > 100 µg/mL | 25 µg/mL (≈ 69.6 µM) | – | – | 7.6 µg/mL (≈ 21.2 µM) | 3.9 µg/mL (≈ 10.9 µM) | 31.2 µg/mL (≈ 86.8 µM) | > 100 µg/mL | > 100 µg/mL | – |
| CC1=C(/C=C/C(=O)/C=C/c2ccc(F)cc2)C(C)(C)CCC1 | 25 µg/mL (≈ 83.8 µM) | > 100 µg/mL | 25.5 µg/mL (≈ 85.5 µM) | > 100 µg/mL | – | 15.6 µg/mL (≈ 52.3 µM) | 15.6 µg/mL (≈ 52.3 µM) | 12.5 µg/mL (≈ 41.9 µM) | > 100 µg/mL | – | – |
| CC1=C(/C=C/C(=O)/C=C/c2ccccc2C)C(C)(C)CCC1 | 25 µg/mL (≈ 84.9 µM) | > 100 µg/mL | > 100 µg/mL | 30.5 µg/mL (≈ 104 µM) | 55.5 µg/mL (≈ 188 µM) | > 100 µg/mL | 96 µg/mL (≈ 326 µM) | 72 µg/mL (≈ 245 µM) | > 100 µg/mL | – | inactive |
| CC1=C(/C=C/C(=O)/C=C/c2ccc([N+](=O)[O-])cc2)C(C)(C)CCC1 | 3.12 µg/mL (≈ 9.59 µM) | 90.4 µg/mL (≈ 278 µM) | 25 µg/mL (≈ 76.8 µM) | 6.25 µg/mL (≈ 19.2 µM) | > 100 µg/mL | 9.6 µg/mL (≈ 29.5 µM) | 19.5 µg/mL (≈ 59.9 µM) | 11.2 µg/mL (≈ 34.4 µM) | 82 µg/mL (≈ 252 µM) | 12.5 µg/mL (≈ 38.4 µM) | – |
| OC(Cn1cncn1)(Cn1cncn1)c1ccc(F)cc1F [FLUCONAZOLE] | – | 31.2 µg/mL (≈ 102 µM) | – | – | – | 1.9 µg/mL (≈ 6.2 µM) | 1.9 µg/mL (≈ 6.2 µM) | 3.9 µg/mL (≈ 12.7 µM) | 1.9 µg/mL (≈ 6.2 µM) | – | – |
| CC1=C(/C=C/C(=O)/C=C/c2ccccc2Cl)C(C)(C)CCC1 | 0.78 µg/mL (≈ 2.48 µM) | > 100 µg/mL | 1.56 µg/mL (≈ 4.95 µM) | 1.56 µg/mL (≈ 4.95 µM) | > 100 µg/mL | 33.5 µg/mL (≈ 106 µM) | 12.5 µg/mL (≈ 39.7 µM) | 11.5 µg/mL (≈ 36.5 µM) | 94 µg/mL (≈ 299 µM) | 12.5 µg/mL (≈ 39.7 µM) | – |
| COc1cc(/C=C/C(=O)/C=C/C2=C(C)CCCC2(C)C)cc(OC)c1OC | > 100 µg/mL | – | 19.5 µg/mL (≈ 52.6 µM) | – | 45 µg/mL (≈ 121 µM) | – | – | – | – | 22.5 µg/mL (≈ 60.7 µM) | inactive |
| CC1=C(/C=C/C(=O)/C=C/c2ccc(Cl)c(Cl)c2)C(C)(C)CCC1 | 25 µg/mL (≈ 71.6 µM) | – | 32.5 µg/mL (≈ 93 µM) | 22 µg/mL (≈ 63 µM) | > 100 µg/mL | – | – | – | – | – | – |
| COc1ccccc1/C=C/C(=O)/C=C/C1=C(C)CCCC1(C)C | 25 µg/mL (≈ 80.5 µM) | > 100 µg/mL | 22.2 µg/mL (≈ 71.5 µM) | 31.5 µg/mL (≈ 101 µM) | > 100 µg/mL | 92.5 µg/mL (≈ 298 µM) | 61.4 µg/mL (≈ 198 µM) | > 100 µg/mL | 88.5 µg/mL (≈ 285 µM) | > 100 µg/mL | – |
